From publication PMC4488387 (Nature methods, 2015)

What was measured:
[1] = biological target: T1, Nluc-A1 receptor (Homo sapiens, UniProt P30542); assay: NanoBRET saturation binding, HEK293 cells stably expressing Nluc-A1; settings: Nluc-A1, concentrations up to 500 nM, non-specific 1 μM DPCPX
T1 sequence (P30542 2-326 limits assumed): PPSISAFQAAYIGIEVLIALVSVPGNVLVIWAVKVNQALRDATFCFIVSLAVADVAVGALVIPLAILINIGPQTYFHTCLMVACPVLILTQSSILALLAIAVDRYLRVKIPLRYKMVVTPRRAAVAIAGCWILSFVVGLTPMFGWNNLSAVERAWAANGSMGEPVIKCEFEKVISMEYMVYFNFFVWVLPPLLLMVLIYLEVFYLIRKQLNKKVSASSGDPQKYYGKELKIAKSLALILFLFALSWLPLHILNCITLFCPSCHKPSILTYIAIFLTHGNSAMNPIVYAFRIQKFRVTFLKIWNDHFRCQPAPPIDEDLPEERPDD

[2] = biological target: T1, Nluc-A1 receptor; assay: NanoBRET association kinetics of CA200645 binding; settings: read-out: KD from kinetics (koff/kon); Nluc-A1, room temperature, 60 min, n=3
Method in brief: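 Stable single-cell-cloned HEK293 Nluc-A1 cells were seeded 24 h ahead. Medium was replaced with HBSS containing 10 uM furimazine and equilibrated 15 min in the reader. The fluorescent ligand was then added at several concentrations, and each well was read once per min for 60 min.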

Row | Kd [2] [µM] | Compound | saturable specific BRET signal [1]
1 | – | COc1ccc(-n2nc3c(NC(=O)CCC(=O)NCCOCCOCCNC(=O)CCCCCNC(=O)COc4ccc(/C=C/C5=[N+]6C(=Cc7ccc(-c8cccs8)n7[B-]6(F)F)C=C5)cc4)nc4ccccc4n3c2=O)cc1 [AV039] | did not detect a saturable specific BRET signal
2 | 0.0204 ± 0.0069 | CA200645 | –
